The results in this text go back to ChEMBL document CHEMBL1955853, “Discovery of 3,4-dihydropyrimidin-2(1H)-ones with inhibitory activity against HIV-1 replication” (Bioorg Med Chem Lett, 2012).

Data set [1] deals with Human immunodeficiency virus 1. Put plainly: Antiviral activity against HIV1 LAI infected in human CEMx174 cells coexpressing GFP preincubated for 1 hr measured after 5 days by fluorimetry. It counts as functional, organism-based. The settings on record: Human immunodeficiency virus 1, LAI. The method in brief:
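CEM reporter cells carrying an EGFP cassette driven by the HIV promoter were seeded at 4000 cells/well. They were infected with HIV-1 LAI at MOI 3 and incubated 5 days at 37 °C, 5% CO2. EGFP fluorescence intensity was read on a plate reader. Values are the geometric mean of two determinations, with each value within 25% of the mean.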

Data set [2] can be described thus: Cytotoxicity against human CEMx174 cells. The format is cell-based. A digest of the protocol: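 CC50 is the compound concentration that reduces viability of uninfected cells by 50%. Values are the geometric mean of two determinations, with each value within 25% of the mean.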

A word on the pEC50: it is the negative decadic logarithm of the EC50, by convention in mol/L. High values mean a low EC50, low ones a high EC50. A word on the CC50: it is the concentration giving 50% cytotoxicity. A higher CC50 goes with lower toxicity to the cells.

The structures appear in SMILES notation. pEC50: −log10 of the molar value.

In data set [1], `CC1=C(C(=O)OCC2CCCCC2)C(c2ccc(O)cc2)NC(=O)N1` (stereo not given) gave a pEC50 of 6.37. In data set [2], this molecule displayed a CC50 greater than 10 µM.

Turning to `COc1cccc(C2NC(=O)NC(C)=C2C(=O)OCC2CCCCC2)c1` (stereo not given), the pEC50 in data set [1] was 5.90. The molecule further gave a CC50 in data set [2] greater than 10 µM.

The molecule `O=C1NC(c2ccccc2)=C(C(=O)OCC2CCCCC2)C(c2cccc(O)c2)N1` (stereo not given) showed a pEC50 in data set [1] of less than 5.00. The CC50 in data set [2] was greater than 10 µM.

In data set [1], `CC1=C(C(=O)O)C(c2cccc(O)c2)NC(=O)N1` (stereo not given) gave a pEC50 of less than 5.00. In data set [2], the CC50 was greater than 10 µM.

In turn, `CC1=C(C(=O)OCc2ccccc2)C(c2cccc(O)c2)NC(=O)N1` (stereo not given) gave a pEC50 in data set [1] of less than 5.00. Besides, the CC50 in data set [2] is greater than 10 µM.

`CC1=C(C(=O)OC2CCCCC2)C(c2cccc(O)c2)NC(=O)N1` (stereo not given) had a pEC50 in data set [1] of less than 5.00. The molecule further gave a CC50 in data set [2] greater than 10 µM.

In the case of `CC1=C(C(=O)NCC2CCCCC2)C(c2cccc(O)c2)NC(=O)N1` (stereo not given), the pEC50 in data set [1] was less than 5.00.

For the molecule `CC1=C(C(=O)OCC2CCCCC2)C(c2cccc(O)c2)NC(=O)N1C` (stereo not given), the pEC50 in data set [1] is less than 5.00. In data set [2], this molecule registered a CC50 greater than 10 µM.

In turn, `CC1=C(C(=O)OCC2CCCCC2)C(c2cccc(O)c2)N(C)C(=O)N1` (stereo not given) showed a pEC50 in data set [1] of less than 5.00. In data set [2], this molecule gave a CC50 greater than 10 µM.

Molecule `Cc1nc(=O)[nH]c(-c2cccc(O)c2)c1C(=O)OCC1CCCCC1` showed a pEC50 in data set [1] of less than 5.00. Moreover, the CC50 in data set [2] is greater than 10 µM.

The molecule `CC1=C(C(=O)OCC2CCCCC2)C(c2cccc(O)c2)NC(=S)N1` (stereo not given) gave a pEC50 in data set [1] of less than 5.00. The molecule also registered a CC50 in data set [2] greater than 10 µM.

Regarding `CCCC1=C(C(=O)OCC2CCCCC2)C(c2cccc(O)c2)NC(=O)N1` (stereo not given), the pEC50 in data set [1] was 6.54. This molecule also had a CC50 in data set [2] greater than 10 µM.

As to `CC(C)C1=C(C(=O)OCC2CCCCC2)C(c2cccc(O)c2)NC(=O)N1` (stereo not given), the pEC50 in data set [1] is less than 5.00.

`O=C1NC(C2CC2)=C(C(=O)OCC2CCCCC2)C(c2cccc(O)c2)N1` (stereo not given) had a pEC50 in data set [1] of less than 5.00. In addition, in data set [2], the CC50 was greater than 10 µM.

Consider `O=C1NC(CCl)=C(C(=O)OCC2CCCCC2)C(c2cccc(O)c2)N1` (stereo not given), for which, in data set [1], the pEC50 is 6.44. Besides, the CC50 in data set [2] is greater than 3 µM.

In turn, `C#CC1=C(C(=O)OCC2CCCCC2)C(c2cccc(O)c2)NC(=O)N1` (stereo not given) had a pEC50 in data set [1] of 5.66. In data set [2], the CC50 is greater than 1 µM.

In data set [1], `CCC1=C(C(=O)OCC2CCCCC2)C(c2cccc(O)c2)NC(=S)N1` (stereo not given) showed a pEC50 of less than 5.00. The molecule further showed a CC50 in data set [2] greater than 10 µM.

`CC1=C(C(=O)OCC2CCCCC2)C(c2ccccc2O)NC(=O)N1` (stereo not given): the pEC50 in data set [1] was less than 5.00. The same molecule registered a CC50 in data set [2] greater than 10 µM.

`CCC1=C(C(=O)OCC2CCCCC2)C(c2ccc(O)cc2)NC(=O)N1` (stereo not given): the pEC50 in data set [1] is 7.51. Further, in data set [2], the CC50 was greater than 10 µM.

The molecule `CCC1=C(C(=O)OCC2CCCCC2)C(c2cccc([N+](=O)[O-])c2)NC(=O)N1` (stereo not given) gave a pEC50 in data set [1] of 6.47. In data set [2], the CC50 is greater than 10 µM.

With `CCC1=C(C(=O)OCC2CCCCC2)C(c2cccc(N)c2)NC(=O)N1` (stereo not given), the pEC50 in data set [1] was 6.80. The molecule also displayed a CC50 in data set [2] greater than 10 µM.

Take `CCC1=C(C(=O)OCC2CCCCC2)C(c2ccc([N+](=O)[O-])cc2)NC(=O)N1` (stereo not given): the pEC50 in data set [1] is 6.85. Also, the CC50 in data set [2] is greater than 10 µM.

In data set [1], `CCC1=C(C(=O)OCC2CCCCC2)C(c2ccc(N)cc2)NC(=O)N1` (stereo not given) gave a pEC50 of 6.82. Moreover, the CC50 in data set [2] was greater than 10 µM.

`CCC1=C(C(=O)OCC2CCCCC2)C(c2ccc(NC)cc2)NC(=O)N1` (stereo not given): the pEC50 in data set [1] was 6.97. In data set [2], this molecule registered a CC50 greater than 10 µM.

In the case of `CCC1=C(C(=O)OCC2CCCCC2)C(c2ccc(NC(C)=O)cc2)NC(=O)N1` (stereo not given), the pEC50 in data set [1] was 7.20. The same molecule had a CC50 in data set [2] greater than 10 µM.

As to `CCC1=C(C(=O)OCC2CCCCC2)C(c2ccc(N(C)C)cc2)NC(=O)N1` (stereo not given), the pEC50 in data set [1] is 6.75. In addition, the CC50 in data set [2] is greater than 10 µM.

In turn, `CCC1=C(C(=O)OCC2CCCCC2)C(c2ccc(C#N)cc2)NC(=O)N1` (stereo not given) showed a pEC50 in data set [1] of 7.21. In data set [2], this molecule gave a CC50 greater than 10 µM.

Molecule `CCC1=C(C(=O)OCC2CCCCC2)C(c2ccc(C(=O)OC)cc2)NC(=O)N1` (stereo not given) gave a pEC50 in data set [1] of 6.91. Besides, the CC50 in data set [2] was greater than 10 µM.

Turning to `CCC1=C(C(=O)OCC2CCCCC2)C(c2ccc(C(=O)O)cc2)NC(=O)N1` (stereo not given), the pEC50 in data set [1] was less than 5.00. This molecule also came in with a CC50 in data set [2] greater than 10 µM.

`CCC1=C(C(=O)OCC2CCCCC2)C(c2ccc(Cl)cc2)NC(=O)N1` (stereo not given) showed a pEC50 in data set [1] of 7.06. This molecule also showed a CC50 in data set [2] greater than 10 µM.

For `CCC1=C(C(=O)OCC2CCCCC2)C(c2ccc(F)cc2)NC(=O)N1` (stereo not given), in data set [1], the pEC50 was 7.62. Further, in data set [2], the CC50 was greater than 10 µM.

For the molecule `CC1=C(C(=O)OCC2CCCCC2)[C@H](c2cccc(O)c2)NC(=O)N1`, in data set [1], the pEC50 is 6.63. The CC50 in data set [2] is greater than 10 µM.

With `CC1=C(C(=O)OCC2CCCCC2)[C@@H](c2cccc(O)c2)NC(=O)N1`, the pEC50 in data set [1] was less than 5.00. Also, the CC50 in data set [2] was greater than 10 µM.

`CCC1=C(C(=O)OCC2CCCCC2)[C@H](c2cccc(O)c2)NC(=O)N1`: the pEC50 in data set [1] is 7.42. Besides, the CC50 in data set [2] is greater than 10 µM.

In turn, `CCC1=C(C(=O)OCC2CCCCC2)[C@@H](c2cccc(O)c2)NC(=O)N1` had a pEC50 in data set [1] of less than 5.00. The molecule further registered a CC50 in data set [2] greater than 10 µM.

The molecule `CCOC(=O)C1=C(C)NC(=O)NC1c1cccc(O)c1` (stereo not given) had a pEC50 in data set [1] of less than 5.00.

As to `CC1=C(C(=O)OCC2CCCCC2)C(c2cccc(O)c2)NC(=O)N1` (racemic), in data set [1], the pEC50 is 6.28. The molecule further gave a CC50 in data set [2] greater than 10 µM.

The molecule `CCC1=C(C(=O)OCC2CCCCC2)C(c2cccc(O)c2)NC(=O)N1` (racemic) gave a pEC50 in data set [1] of 7.06. The CC50 in data set [2] was greater than 10 µM.

Molecule `Cc1ccnc2c1NC(=O)c1cccnc1N2C1CC1` [NEVIRAPINE] showed a pEC50 in data set [1] of 6.82. The same molecule yielded a CC50 in data set [2] greater than 10 µM.
